Laboratory results as given in PubChem BioAssay AID804 (SRMLSC, 2007).
Out of some 140,000 compounds screened, about 710 (0.51%) were called active.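 How the source made its calls: active means inhibition above a set limit, 3 SD over the mean compound inhibition (cut at about 44% in these data); inactive means the rest.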 Only a selection was taken, and actives are over-represented in it overall.

Assay: growth inhibitors of yeast BB579 in restrictive medium, primary screen, yeast lifespan-shortening project, S. cerevisiae (AID 804)
Conditions: OD615, 48 h, at 10 µM, stronger effect = higher value
In short: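 test system = yeast BB579 (DeaD) | buffer or medium = restrictive CSMM-D medium | doses = single compound dose of 10 µM, 0.25% DMSO final | times = 4 h preincubation and 48 h exposure at 30 °C | technique = culture absorbance at 615 nm | benchmarks = amphotericin B 10 µg/mL, positive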

inhibition, active:
O=C1C=C(c2ccc(Cl)cc2)C(=O)N1Nc1ccccc1 98.1%
O=C1c2ccccc2NC(c2ccc(-c3cccc(Cl)c3)o2)N1O (stereo unspecified) 64.1%
COc1cccc(/C=N/Nc2ncc(C(F)(F)F)cc2Cl)c1O 64.1%
Cc1ncc(CC(=O)n2cc(C(=O)c3cc(Cl)ccc3O)cn2)s1 68.2%
CNC(=O)c1cc2c(ccc3ccccc32)oc1=N 87%
NC(N)=N/N=C/c1ccc(OCc2ccc(Cl)cc2Cl)cc1 99.3%
Cn1c(-c2ccco2)nc2cc3ccccc3cc21 60.5%
S=C(NCc1ccc(Cl)cc1)NC12CC3CC(CC(C3)C1)C2 50%
CC(Oc1ccc2ccccc2c1)C(=O)NNC(=S)NC(=O)c1ccco1 (stereo unspecified) 98.2%
COc1ccc(CN2CN(C(C)C)CSC2=S)cc1 68.5%
CCOc1cc(N2CCOCC2)c(OCC)cc1NC(=O)COc1cccc2cccnc12 67.1%
CCOC(=O)c1cnc(-n2nc(C)cc2C)nc1NNc1cc(C)nc(-c2ccccc2)n1 63.6%
Cc1nc2ccc(C(=O)O)cc2[nH]1 44.4%
COc1ccc(/C=C/C(=O)c2cc(Br)ccc(=O)c2O)cc1 96%
Clc1cccc(CN2COc3c(cc(Cl)c4cccnc34)C2)c1 99.4%
COc1cc(Br)cc(/C=N/c2ncn[nH]2)c1O 54.7%
CCN1/C(=C/c2ccc3ccc(C)cc3[n+]2CC)Sc2ccccc21 82.5%

inhibition, inactive:
Cc1ccc(Cl)cc1N1CCN(C(=O)c2cccc3c(=O)c(C)c(-c4ccccc4)oc23)CC1 -11.9%
CCOc1ccc(/C=N/NC(=O)C(C)Sc2ccccn2)cc1OCC (stereo unspecified) -33.6%
CCCCC(O)(CCCC)C(=O)NN(C(=O)CCl)c1ccccc1 -4.22%
O=C1OC(OC(=O)c2ccccc2Br)C(N2CCOCC2)=C1Cl (stereo unspecified) -32.6%
CC(C)n1c(O)c(N=Nc2ccccn2)c2ccccc21 -16.1%
NC1=C([N+](=O)[O-])C(c2ccccc2)C2=C(CCCC2=O)O1 (stereo unspecified) -44.3%
CCn1c(C(C)NC(=O)c2ccc(C)cc2)n[nH]c1=S (stereo unspecified) -50.9%
Cc1nn(Cc2ccccc2)c(C)c1C(=O)NCCN1C(=O)S/C(=C\c2ccc(F)cc2)C1=O -32.9%
O=C(NC1CCCC1)C(NS(=O)(=O)c1ccc(Br)s1)c1ccccc1 (stereo unspecified) -26.3%
O=C(Cc1c[nH]c2ccccc12)N/N=C/c1cccc(F)c1 -39.1%
N#C/C(=C\c1ccccc1C(F)(F)F)C(=O)Nc1ccccc1F 4.84%
CC(Sc1nnc2c(n1)C1CCC2(C)C1(C)C)C(=O)Nc1ccccc1 (stereo unspecified) -23.4%
CCOC(=O)c1sc(NC(=O)COc2ncnc3ccccc23)c(C(=O)OCC)c1C -43.9%
CCOC(=O)c1cnc(-c2ccccc2)nc1Oc1ccc(C)cc1 -3.41%
Cc1ccc(SCCC(=O)NC(C(C)C)C(C)C)cc1 -7.21%
COc1ccc(CCNC(=O)c2ccco2)cc1 -10.2%
Cc1cc(/C=C2\SC(=Nc3ccc(N4CCOCC4)cc3)N(C)C2=O)c(C)n1-c1cccnc1 -7.27%
O=C(CN1CCN(c2ccc(O)cc2)CC1)Nc1cc(S(=O)(=O)N2CCOCC2)ccc1Cl -37.9%
CCC(=O)/C=C1\Sc2ccccc2N1CC -18.9%
CC(C)(C)C1C/C(=C/c2ccco2)C(=O)/C(=C/c2ccco2)C1 (stereo unspecified) -19.6%
CCCCC1N2CC3([N+](=O)[O-])CN1CC([N+](=O)[O-])(C2)C3(C)C (stereo unspecified) -27.8%
S=C(NCc1ccc(Cl)cc1)NC1CCCCC1 -27.3%
Cn1c(CNC(=O)c2ccccc2F)nnc1SCc1ccc(F)cc1 6.65%
N=c1oc2ccccc2cc1C(=O)N/N=C/c1ccccc1 -35.6%
N#C/C(=C/c1cccc([N+](=O)[O-])c1)c1nnc2n1CCCCC2 -18.8%
Cc1occc1C(=O)Nc1nnc(C2CCCCC2)s1 -32.1%
CCc1c(C)sc(NC(=O)/C=C/c2ccc3c(c2)OCO3)c1C(=O)OC -27.2%
C/C(CC(=O)Nc1ccc(Cl)cc1)=N\NC(=O)C(=O)NCCO -6.42%
O=C(COC(=O)/C=C/c1cn(-c2ccccc2)nc1-c1cccnc1)Nc1ccc(Cl)cc1Cl -21.4%
O=C(Nc1ccc2ccccc2c1)/C(=C\c1ccc2c(c1)OCO2)NC(=O)c1ccco1 6.72%
O=C(Cc1coc2ccc3ccccc3c12)NCc1cccs1 -8.63%
O=C(CNCc1ccc(F)cc1)Nc1ccccc1-c1ccccc1 -20.9%
COc1cccc(/C=N\NC(=O)C2=NNC(=O)C2C)c1O (stereo unspecified) 1.19%
CCOC(=O)c1cc2c(nc1NC(=S)Nc1ccccc1)CC(C)(CC)OC2 (stereo unspecified) 0.93%
O=C(Nc1ncccn1)c1cccs1 -21.9%
COC(=O)Cn1c(=NC(=O)c2cc(OC)c(OC)c(OC)c2)sc2cc(OC)ccc21 -32.8%
O=C(CCc1nc2ccccc2c(=O)[nH]1)OCC(=O)c1cccc(Cl)c1 -13.4%
Cc1cc2oc(=O)cc(CN3CCN(S(=O)(=O)c4cccs4)CC3)c2cc1C(C)C -20.6%
Cc1cccc(OP(=O)(Nc2c(C)n(C)n(-c3ccccc3)c2=O)Oc2cccc(C)c2)c1 -0.66%
Cc1ccc(NC(=O)COC(=O)CCc2nc3ccccc3n2-c2ccccc2)c(C)c1 -45.6%
Cc1ccc2[nH]c(=O)c(CC=C(Cl)Cl)c(C)c2c1 -51.5%
COc1ccc(C(=O)/C=C/c2ccc(OC3CSC3)cc2)cc1 -16.1%
COCC(C)n1c(C)cc(C(=O)CSc2cc(C)c3ccccc3n2)c1C (stereo unspecified) -56.2%
Cc1c(Cl)cnc(NC(=O)COC(=O)c2ccc(S(=O)(=O)NCc3ccco3)cc2)c1Cl -12.2%
CC1=C[C@H]2Cc3cc(C)cc(C)c3S(=O)(=O)[C@@H]2C=C1 -12.4%
COc1ccccc1CN(C)C(=O)C1(c2ccc(Cl)cc2)CC1 -2.98%
COC(=O)c1sc2ncccc2c1OCc1ccc(Cl)cc1Cl -44.1%
Cc1nc(N2CCCC2C(=O)O)c2oc3ccccc3c2n1 (stereo unspecified) -21.7%
CC(C)(C)C1CCC(=NNC(=O)c2cc(-c3ccccc3)n[nH]2)CC1 (stereo unspecified) -16.9%
CCOC(=O)c1sc2nc(C)nc(SCC(N)=O)c2c1C -20.9%
Cc1ccc(C(=O)Nc2sc(Cc3ccc4c(c3)OCO4)c(C)c2C(N)=O)cc1 -10.9%
Cc1cc(/C=C2/NC(=O)NC2=O)c(C)n1-c1cccnc1 -7.15%
C=CCN(CC=C)S(=O)(=O)c1ccc(C(=O)Nc2nc3c(s2)CCc2ccccc2-3)cc1 -67.9%
NS(=O)(=O)c1ccc(N=Cc2ccc(Br)s2)cc1 -15%
Cc1cc(Br)ccc1NC(=O)C1CCCO1 (stereo unspecified) -21.5%
O=[N+]([O-])c1cc(C(F)(F)F)ccc1NN=C1CCCC1 -8.75%
C=C1c2cc(CC)ccc2NC(=O)N1c1ccc(C)cc1 23.4%
O=C1c2cccc3cc(Br)cc(c23)C(=O)N1Nc1ccccc1 -67.3%
Nc1nc(SCC(=O)NN(c2ccccc2)c2ccccc2)n[nH]1 -6.56%
COc1ccccc1CNC(=O)CN1CCC(n2cnc3cc(F)ccc32)CC1 -21.9%
CCCCn1c(=S)[nH]c2ccccc2c1=O 6.35%
COc1ccc(C(=O)O/N=C(\N)Cc2ccc(Cl)cc2Cl)cc1OC -25.8%
COc1cccc(N(C(=O)C2COc3ccccc3O2)C(C(=O)NC2CCCCC2)c2ccc(O)cc2)c1 (stereo unspecified) -6.16%
Cc1nn(C)c(C(=O)NNC(=S)NC2CCCCC2)c1Cl -11.7%
CCOc1cc(N2CCOCC2)c(OCC)cc1NC(=O)COC(=O)[C@H](Cc1c[nH]c2ccccc12)NC(C)=O -16%
COC(=O)c1ccccc1NC(=S)NC(=O)c1ccccc1F -31.5%
Cc1ccc(-c2nn(-c3ccccc3)cc2C(=O)Nc2cccc(S(=O)(=O)N3CCOCC3)c2)cc1 -29%
Cc1cccc(NC(=O)Cn2c(=O)n(Cc3ccccc3)c(=O)c3c(C)c(C)sc32)c1 -27.1%
COc1cc(/C=C/C(=O)OCC(=O)Nc2cccc(Oc3ccccc3)c2)ccc1O -29.9%
COc1ccc2nc(Nc3nc(-c4cc5ccccc5oc4=O)cs3)sc2c1 -1.96%
CC(OC(=O)CNS(=O)(=O)/C=C/c1ccccc1)C(=O)Nc1ccc(S(=O)(=O)N2CCCC2)cc1 (stereo unspecified) -25.4%
Cc1nc2sc(C(=O)c3ccccc3)c(N)c2c2c1CCCC2 8.75%
CC(CNc1ccc([N+](=O)[O-])c2cccnc12)Nc1c([N+](=O)[O-])cc(C(F)(F)F)cc1[N+](=O)[O-] (stereo unspecified) -23.5%
COc1ccc(C(=O)C[n+]2ccc(C)cc2)cc1 -28.4%
